The values below come from ChEMBL document CHEMBL3102816, “Design, synthesis and molecular modeling of novel N-acylhydrazone derivatives as pyruvate dehydrogenase complex E1 inhibitors” (Bioorg Med Chem, 2014).

The nature of the test: Inhibition of Escherichia coli […] expressed in Escherichia coli TB1 using sodium pyruvate as substrate assessed as reduction of 2,6-DCPIP preincubated for 3 mins followed by ThDP addition. The gist of the method:
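MBP-fused E. coli PDHc-E1 from plasmid pMal-C2X in strain TB1 (LB with 2% glucose, ampicillin, 37 °C to A600 0.6–0.8; 0.5 mM IPTG, 7 h, 25 °C), MBP affinity-purified, Bradford-quantified. Reaction: 50 mM K3PO4 pH 7.2, 2.0 mM pyruvate, 0.8 mM 2,6-DCPIP, enzyme, inhibitor at varied concentrations; 3 min at 37 °C, then ThDP added; DCPIP reduction read at 600 nm.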
Regarding `Cc1ncc(Cn2nnc(C(=O)N/N=C/c3ccc(Br)cc3)c2C)c(N)n1`, the IC50 – broadly, the point on the concentration scale where inhibition reaches its midpoint – came to 1.89 µM. The same measure for `Cc1ncc(Cn2nnc(C(=O)N/N=C/c3ccccc3)c2C)c(N)n1`: 110 µM; for `Cc1ncc(Cn2nnc(C(=O)N/N=C/c3ccccc3O)c2C)c(N)n1`: 11.6 µM; for `Cc1ncc(Cn2nnc(C(=O)N/N=C/c3ccc([N+](=O)[O-])cc3)c2C)c(N)n1`: 0.65 µM. The same measure for `Cc1ncc(Cn2nnc(C(=O)N/N=C/c3ccc(O)cc3)c2C)c(N)n1`: 3.43 µM; for `Cc1ncc(Cn2nnc(C(=O)N/N=C/c3ccc(C(F)(F)F)cc3)c2C)c(N)n1`: 1.92 µM. As for `Cc1ncc(Cn2nnc(C(=O)N/N=C/c3cccc(O)c3)c2C)c(N)n1`, the figure is 23.4 µM. On to `Cc1ncc(Cn2nnc(C(=O)N/N=C/c3ccccn3)c2C)c(N)n1`, for which the half-maximal inhibitory concentration (IC50) was found to be 22.8 µM. As for `Cc1ncc(Cn2nnc(C(=O)N/N=C/c3ccc(Cl)cc3)c2C)c(N)n1`, the figure is 2.35 µM; as for `Cc1ncc(Cn2nnc(C(=O)N/N=C/c3ccccc3Cl)c2C)c(N)n1`, 13.6 µM.

Turning to `Cc1ncc(Cn2nnc(C(=O)N/N=C/c3ccccc3Br)c2C)c(N)n1`, the IC50 came out at 53.8 µM. For the compound `Cc1ncc(Cn2nnc(C(=O)N/N=C/c3ccc(Cl)c([N+](=O)[O-])c3)c2C)c(N)n1`, the IC50 turned out to be 1.71 µM. As for `Cc1ccc(/C=N/NC(=O)c2nnn(Cc3cnc(C)nc3N)c2C)cc1`, the figure is 50.3 µM. With `Cc1ncc(Cn2nnc(C(=O)N/N=C/c3ccc(F)cc3)c2C)c(N)n1`, the IC50 worked out at 8 µM. As for `Cc1cccc(/C=N/NC(=O)c2nnn(Cc3cnc(C)nc3N)c2C)c1`, the figure is 20.9 µM.

In the case of `Cc1ncc(Cn2nnc(C(=O)N/N=C/c3ccc4c(c3)OCO4)c2C)c(N)n1`, the IC50 is 14.5 µM.
